Tests used:
Bacillus subtilis [1] = test: Resistance ratio of Ki for HPUra/HPiCyt-resistant Bacillus subtilis DNA polymerase-3/azp-12 mutant to Ki for wild type Bacillus subtilis DNA polymerase-3
[2] = Inhibition of wild type Bacillus subtilis DNA polymerase-3 using DNAase 1-treated DNA as template assessed as inhibition of dGTP truncated DNA synthesis by measuring incorporation of [3H]-TMP in presence of dithiothreitol
Outline: (§1)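 dGTP-omitted pol III reaction, 30 °C, 5 min, in 0.05 mL: 20% glycerol, 50 mM Tris HCl pH 7.6, 10 mM MgCl2, 30 mM NaCl, 1.2 mM DNAase I-activated calf thymus DNA, 5 mM DTT, 0.1 mg/mL BSA, 10 μM each dATP, dCTP and [3H]-TTP, 0.005-0.1 unit enzyme. Read-out is acid-insoluble radioactivity. Ki is the inhibitor concentration giving 50% inhibition.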

[3] = Inhibition of HPUra/HPiCyt-resistant Bacillus subtilis DNA polymerase-3/azp-12 mutant using DNAase 1-treated DNA as template assessed as inhibition of dGTP truncated DNA synthesis by measuring incorporation of [3H]-TMP in presence of dithiothreitol; outline: as §1
Bacillus subtilis [4] = test: Inhibition of wild type Bacillus subtilis DNA polymerase-3 using DNAase 1-treated DNA as template assessed as inhibition of dGTP truncated DNA synthesis by measuring incorporation of [3H]-TMP at 1 mM in presence of dithiothreitol relative to control; outline: as §1
Bacillus subtilis [5] = test: Inhibition of wild type Bacillus subtilis DNA polymerase-3 using DNAase 1-treated DNA as template assessed as inhibition of dGTP truncated DNA synthesis by measuring incorporation of [3H]-TMP at 20 uM in presence of dithiothreitol relative to control; outline: as §1
Bacillus subtilis [6] = test: Inhibition of HPUra/HPiCyt-resistant Bacillus subtilis DNA polymerase-3/azp-12 mutant using DNAase 1-treated DNA as template assessed as inhibition of dGTP truncated DNA synthesis by measuring incorporation of [3H]-TMP at 20 uM relative to control in presence of dithiothreitol; outline: as §1

SMILES | Ki [2] [µM] | also measured
Cc1ccc(NNc2cc(=O)[nH]c(=O)[nH]2)cc1C | 1.4 | 
O=c1cc(NNc2cccc(Br)c2)[nH]c(=O)[nH]1 | 1.4 | 
O=c1cc(NNc2ccccc2F)[nH]c(=O)[nH]1 | 7.2 | 
O=c1cc(NNc2ccc(Cl)c(Cl)c2)[nH]c(=O)[nH]1 | 0.6 | 
Nc1nc(NNc2ccc(O)cc2)cc(=O)[nH]1 |  | Ratio Ki (Bacillus subtilis [1]): 30
Cc1ccc(NNc2cc(=O)[nH]c(=O)[nH]2)cc1Cl | 0.8 | 
Nc1cc(O)nc(O)n1 |  | inhibition (Bacillus subtilis [4]): < 10%
Cc1cc(NNc2cc(=O)[nH]c(=O)[nH]2)cc(C)c1O | 124 | 
O=c1cc(NNc2ccc(O)c(Cl)c2)[nH]c(=O)[nH]1 | 8.8 | 
Cc1ccccc1NNc1cc(=O)[nH]c(=O)[nH]1 | 234 | 
NNc1cc(=O)[nH]c(=O)[nH]1 |  | inhibition (Bacillus subtilis [4]): < 10%
Cn1c(=O)cc(NNc2ccccc2)[nH]c1=O | 1.6 | 
O=c1cc(NNc2cccc(F)c2)[nH]c(=O)[nH]1 | 0.7 | 
Cn1c(NNc2ccccc2)cc(=O)[nH]c1=O |  | inhibition (Bacillus subtilis [4]): < 10%
Cn1c(=O)cc(NNc2ccc(O)cc2)[nH]c1=O | 0.5 | 
CN(Nc1cc(=O)[nH]c(=O)[nH]1)c1ccccc1 | 480 | 
O=c1cc(NNc2cccc(Cl)c2)[nH]c(=O)[nH]1 | 1.1 | 
Cc1cc(NNc2cc(=O)[nH]c(=O)[nH]2)ccc1O | 51.2 | 
CCc1ccccc1NNc1cc(=O)[nH]c(=O)[nH]1 | 562 | 
O=c1cc(NNc2ccccc2)[nH]c(=O)[nH]1 | 1.4 | Ki [3]: 2.1 µM

Second part, led by results:

Ki [2] [µM] | SMILES | also measured
0.4 | O=c1cc(NNc2ccc(O)cc2)[nH]c(=O)[nH]1 | Ratio Ki (Bacillus subtilis [1]): 50; Ki [3]: 20 µM
98 | O=C(O)c1ccc(NNc2cc(=O)[nH]c(=O)[nH]2)cc1 | 
1.6 | CCc1ccc(NNc2cc(=O)[nH]c(=O)[nH]2)cc1 | 
209 | CS(=O)(=O)c1ccc(NNc2cc(=O)[nH]c(=O)[nH]2)cc1 | 
2300 | CCCCc1ccc(NNc2cc(=O)[nH]c(=O)[nH]2)cc1 | 
0.5 | Cc1ccc(NNc2cc(=O)[nH]c(=O)[nH]2)cc1 | Ki [3]: 0.4 µM
2.5 | Cc1cccc(NNc2cc(=O)[nH]c(=O)[nH]2)c1 | inhibition (Bacillus subtilis [5]): 80%; inhibition (Bacillus subtilis [6]): 85%
3 | O=c1cc(NNc2ccc(F)cc2)[nH]c(=O)[nH]1 | inhibition (Bacillus subtilis [5]): 82%; inhibition (Bacillus subtilis [6]): 93%
7.1 | Nc1ccc(NNc2cc(=O)[nH]c(=O)[nH]2)cc1 | Ki [3]: 76.4 µM
26.3 | O=c1cc(NNc2ccc([N+](=O)[O-])cc2)[nH]c(=O)[nH]1 | 
0.7 | O=c1cc(NNc2ccc(Br)cc2)[nH]c(=O)[nH]1 | inhibition (Bacillus subtilis [5]): 82%; inhibition (Bacillus subtilis [6]): 95%
0.9 | O=c1cc(NNc2ccc(Cl)cc2)[nH]c(=O)[nH]1 | inhibition (Bacillus subtilis [5]): 91%; inhibition (Bacillus subtilis [6]): 95%
560 | CC(=O)Nc1ccc(NNc2cc(=O)[nH]c(=O)[nH]2)cc1 | 

Reference: ChEMBL document CHEMBL3272286, “Inhibitors of Bacillus subtilis DNA polymerase III. Structure-activity relationships of 6-(phenylhydrazino)uracils” (J Med Chem, 1977)
